# Assay results as given in ChEMBL document CHEMBL3098022, “Multifunctional cholinesterase and amyloid Beta fibrillization modulators. Synthesis and biological investigation” (ACS Med Chem Lett, 2013).
# Calls of active or inactive are those of the source. The rule behind the calls is not given here.
# Experiments:
# Cholinesterase = Cholinesterase (Homo sapiens, UniProt P06276); experiment: Inhibition of human butyrylcholine esterase
# [1] = biological target: T1, Amyloid-beta precursor protein (Homo sapiens, UniProt P05067); experiment: Inhibition of amyloid beta (1 to 42) aggregation (unknown origin) after 24 hrs by ThT-based fluorescence assay
# T1 sequence (P05067 whole entry): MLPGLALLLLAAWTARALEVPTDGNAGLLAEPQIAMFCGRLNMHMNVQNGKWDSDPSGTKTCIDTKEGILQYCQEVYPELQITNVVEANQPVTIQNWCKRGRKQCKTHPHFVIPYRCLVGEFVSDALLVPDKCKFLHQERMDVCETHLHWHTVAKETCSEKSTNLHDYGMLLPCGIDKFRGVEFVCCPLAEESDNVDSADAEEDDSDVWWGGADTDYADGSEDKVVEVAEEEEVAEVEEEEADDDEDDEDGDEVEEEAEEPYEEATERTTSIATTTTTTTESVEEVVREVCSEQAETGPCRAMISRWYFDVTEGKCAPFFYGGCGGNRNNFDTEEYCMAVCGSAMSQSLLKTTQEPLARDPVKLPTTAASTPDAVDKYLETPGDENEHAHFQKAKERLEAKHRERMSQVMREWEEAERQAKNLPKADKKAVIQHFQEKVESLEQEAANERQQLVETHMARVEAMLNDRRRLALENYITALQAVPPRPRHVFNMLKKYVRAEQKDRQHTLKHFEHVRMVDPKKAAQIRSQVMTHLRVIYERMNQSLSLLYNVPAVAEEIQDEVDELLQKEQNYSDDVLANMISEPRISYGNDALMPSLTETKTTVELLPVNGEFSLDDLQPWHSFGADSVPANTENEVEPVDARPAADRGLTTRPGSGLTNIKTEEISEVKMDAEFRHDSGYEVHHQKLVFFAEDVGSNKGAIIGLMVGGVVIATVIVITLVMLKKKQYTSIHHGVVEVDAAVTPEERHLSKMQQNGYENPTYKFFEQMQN
# Acetylcholinesterase [2] = biological target: T2, Acetylcholinesterase (Homo sapiens, UniProt P22303); experiment: Inhibition of human acetylcholine esterase-induced amyloid beta (1 to 40) aggregation by ThT-based fluorescence assay
# T2 sequence (P22303 whole entry): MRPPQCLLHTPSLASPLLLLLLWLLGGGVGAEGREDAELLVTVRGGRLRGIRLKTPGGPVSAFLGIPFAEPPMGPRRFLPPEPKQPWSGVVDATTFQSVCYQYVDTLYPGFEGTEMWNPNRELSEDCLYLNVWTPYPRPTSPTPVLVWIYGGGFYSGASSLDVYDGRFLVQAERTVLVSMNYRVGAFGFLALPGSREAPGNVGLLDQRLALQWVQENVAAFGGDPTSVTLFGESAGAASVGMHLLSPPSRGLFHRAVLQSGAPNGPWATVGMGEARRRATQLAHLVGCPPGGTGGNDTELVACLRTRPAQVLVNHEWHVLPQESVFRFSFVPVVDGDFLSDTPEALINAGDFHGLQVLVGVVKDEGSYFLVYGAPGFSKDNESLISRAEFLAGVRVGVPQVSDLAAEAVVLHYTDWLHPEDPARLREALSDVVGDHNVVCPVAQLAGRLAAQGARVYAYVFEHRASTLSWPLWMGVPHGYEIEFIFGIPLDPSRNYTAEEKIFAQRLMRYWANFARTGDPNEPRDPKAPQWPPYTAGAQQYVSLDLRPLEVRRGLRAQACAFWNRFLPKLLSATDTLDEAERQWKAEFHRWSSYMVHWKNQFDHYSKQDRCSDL
# Acetylcholinesterase [3] = biological target: T2, Acetylcholinesterase; experiment: Inhibition of human acetylcholine esterase
# Acetylcholinesterase [4] = biological target: T2, Acetylcholinesterase; experiment: Inhibition of human acetylcholine esterase-induced amyloid beta (1 to 40) aggregation at 100 uM by ThT-based fluorescence assay
# Homo sapiens = species on record: Homo sapiens; experiment: Selectivity ratio of Ki for human acetylcholine esterase to Ki for human butyrylcholine esterase
# [5] = biological target: T1, Amyloid-beta precursor protein; experiment: Inhibition of amyloid beta (1 to 42) aggregation (unknown origin) at 5 uM by ThT-based fluorescence assay
# [6] = biological target: T1, Amyloid-beta precursor protein; experiment: Inhibition of amyloid beta (1 to 42) oligomerization (unknown origin) assessed as oligomer stabilization at 200 uM after 2 days by capillary electrophoresis method
# [7] = biological target: T1, Amyloid-beta precursor protein; experiment: Inhibition of amyloid beta (1 to 42) oligomerization (unknown origin) assessed as depletion of higher molecular weight oligomers formation at 200 to 500 uM by capillary electrophoresis method; conditions: TDE = time-dependent effect
# [8] = biological target: T1, Amyloid-beta precursor protein; experiment: Inhibition of amyloid beta (1 to 42) oligomerization (unknown origin) assessed as oligomer stabilization at 200 uM after 6 hrs by capillary electrophoresis method
# [9] = biological target: T1, Amyloid-beta precursor protein; experiment: Inhibition of amyloid beta (1 to 42) oligomerization (unknown origin) assessed as disaggregation of toxic oligomers and precipitation at 200 to 500 uM by transmission electron microscopy relative to control
# [10] = biological target: T1, Amyloid-beta precursor protein; experiment: Inhibition of amyloid beta (1 to 42) oligomerization (unknown origin) assessed as inhibition of toxic aggregate formation at 500 uM after 24 hrs by capillary electrophoresis method
# [11] = biological target: T1, Amyloid-beta precursor protein; experiment: Inhibition of amyloid beta (1 to 42) oligomerization (unknown origin) assessed as depletion of higher molecular weight oligomers after 6 hrs to 2 days by capillary electrophoresis method
# [12] = biological target: T1, Amyloid-beta precursor protein; experiment: Inhibition of amyloid beta (1 to 42) oligomerization (unknown origin) assessed as amorphous aggregates formation at 50 to 500 uM by transmission electron microscopy
# Summary of the method: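 Aβ1-42 samples were imaged by transmission electron microscopy with 50 µM test compound added, n = 2.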
# [13] = biological target: T1, Amyloid-beta precursor protein; experiment: Inhibition of amyloid beta (1 to 42) oligomerization (unknown origin) assessed as oligomer stabilization at 200 uM measured immediately by capillary electrophoresis method
# [14] = biological target: T1, Amyloid-beta precursor protein; experiment: Inhibition of amyloid beta (1 to 42) oligomerization (unknown origin) assessed as stable smaller oligomer formation at 500 uM after 24 hrs by capillary electrophoresis method
# Cholinesterase, sequence (P06276 whole entry): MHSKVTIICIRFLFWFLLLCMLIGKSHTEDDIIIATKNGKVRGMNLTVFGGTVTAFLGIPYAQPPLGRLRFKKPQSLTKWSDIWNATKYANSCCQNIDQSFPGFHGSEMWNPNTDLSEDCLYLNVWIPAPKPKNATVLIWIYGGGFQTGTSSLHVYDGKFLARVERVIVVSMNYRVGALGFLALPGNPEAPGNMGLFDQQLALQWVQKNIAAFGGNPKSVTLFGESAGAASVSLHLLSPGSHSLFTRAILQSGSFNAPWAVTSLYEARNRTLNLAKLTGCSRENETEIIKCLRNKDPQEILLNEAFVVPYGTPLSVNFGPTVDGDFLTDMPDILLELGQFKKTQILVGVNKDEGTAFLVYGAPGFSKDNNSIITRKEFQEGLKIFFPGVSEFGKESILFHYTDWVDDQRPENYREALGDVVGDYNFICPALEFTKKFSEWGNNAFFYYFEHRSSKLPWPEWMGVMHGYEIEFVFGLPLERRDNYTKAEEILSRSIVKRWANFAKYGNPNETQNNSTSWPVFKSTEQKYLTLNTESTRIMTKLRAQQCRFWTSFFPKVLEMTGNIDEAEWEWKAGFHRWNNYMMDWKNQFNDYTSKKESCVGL
Structure (SMILES),Ki (Cholinesterase) [nM],Ki (Acetylcholinesterase [3]) [nM],inhibition (Acetylcholinesterase [4]) [%],Ratio Ki (Homo sapiens),inhibition [5] [%],other results
CN(CCCCNc1c2c(nc3c(NC(=O)CNC(=O)CC[C@H](NC(=O)CNC(=O)OCc4ccccc4)C(=O)N[C@@H](Cc4ccccc4)C(=O)OCc4ccccc4)cccc13)CCCC2)CCCNc1c2c(nc3ccccc13)CCCC2,21.3,1.48,42,0.07,,IC50 [1]: 51000 nM; IC50 (Acetylcholinesterase [2]): 113000 nM
c1ccc2c(NCCCCCCCNc3c4c(nc5ccccc35)CCCC4)c3c(nc2c1)CCCC3,,,,,8.4,
Nc1cccc2c(NCCCCCCCCNc3c4c(nc5ccccc35)CCCC4)c3c(nc12)CCCC3,8.26,0.23,,0.028,,
CN(CCCCNc1c2c(nc3ccccc13)CCCC2)CCCNc1c2c(nc3c(NC(=O)CNC(=O)CC[C@H](NC(=O)CNC(=O)OCc4ccccc4)C(=O)N[C@@H](Cc4ccccc4)C(=O)OCc4ccccc4)cccc13)CCCC2,61.8,5.02,42,0.081,,
O=[N+]([O-])c1cccc2c(NCCCCCCCCNc3c4c(nc5ccccc35)CCCC4)c3c(nc12)CCCC3,0.06,0.78,,13,,
O=C(CC[C@H](NC(=O)CNC(=O)OCc1ccccc1)C(=O)N[C@@H](Cc1ccccc1)C(=O)OCc1ccccc1)NCC(=O)Nc1cccc2c(NCCCCCCCCNc3c4c(nc5ccccc35)CCCC4)c3c(nc12)CCCC3,40.9,1.92,26,0.038,81,inhibition [6]: Active; inhibition [7]: tde; inhibition [8]: 87.2%; inhibition [9]: Active; inhibition [10]: Active; inhibition [11]: Dose-dependent effect; inhibition [12]: Active; inhibition [13]: 82.5%; inhibition [14]: Active
